# Screening results: PubChem, The Scripps Research Institute Molecular Screening Center
# This is a sample that favours compounds with a hit; in the whole collection about 1.6% have one here.
# ABHD4 inh – inhibits mouse alpha/beta hydrolase domain 4; 370,000 tested, 0.54% active; purified mABHD4, FP-Rh probe fluorescence polarization; inhibition, % at 8.92 µM; Q8VD66;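 active = inhibition exceeding the mean over every tested compound plus 3 SD, cut at about 30% in these data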;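 also: 0% = plate median of compound wells and 100% = S159A mutant with DMSO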
# Target sequence (Q8VD66 whole entry, looked up, the tested form may be a part): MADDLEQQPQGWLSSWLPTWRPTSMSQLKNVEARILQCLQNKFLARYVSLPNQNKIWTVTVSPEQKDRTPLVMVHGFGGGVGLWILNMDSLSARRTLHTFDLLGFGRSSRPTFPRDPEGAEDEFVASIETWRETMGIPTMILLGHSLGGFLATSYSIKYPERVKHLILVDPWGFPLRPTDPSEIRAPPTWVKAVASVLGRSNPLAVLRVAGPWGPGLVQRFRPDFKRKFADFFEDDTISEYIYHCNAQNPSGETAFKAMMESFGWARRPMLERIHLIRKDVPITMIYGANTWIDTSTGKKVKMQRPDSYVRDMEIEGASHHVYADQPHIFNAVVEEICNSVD
#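 System: mouse ABHD4 enzyme, wild type / Medium: HEPES pH 7.0, NaCl, Pluronic buffer / Reagent: FP-Rh activity-based fluorescent probe / Control set: S159A mutant high control, sample median low control / Detection: fluorescence polarization with parallel and perpendicular emission, 525/598 nm / Schedule: 45 min + 60 min at 25 °C / Compound dosing: 8.92 µM, single dose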
# DAGLB inh – blocks human DAGLB lipase activity; HEK293T DAGLB membrane lysate, EnzChek fluorogenic substrate; Q8NCG7; inhibition, % at 5.17 µM; 340,000 tested, 0.059% active; in the data active = inhibition above about 34%;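 also: 0% = enzyme with vehicle and 100% = wells lacking enzyme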
# HTRA1 inhibitor – HTRA1 (human) protease inhibition. 340,000 tested, 0.5% active. recombinant HTRA1, FP-rhodamine activity-based probe, fluorescence polarization. inhibition, % at 5.96 µM; in the data active = inhibition above about 36%;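 also: 0% = enzyme with DMSO and 100% = wells lacking enzyme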
# TCR-CD3 inh – blocks the human TCR-CD3 interaction; TAMRA-labeled TCR probe fluorescence, biochemical; inhibition, % at 9.4 µM; 360,000 tested, 0.37% active; AID 651800; in the data active = inhibition above about 19%;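 also: recombinant mutant TCR 2C K166C tagged with TAMRA read by polarization; 0% = receptor in buffer alone and 100% = receptor with positive control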
# SIAE inh – blocks human sialic acid acetylesterase. Q9HAT2. SIAE FP-Rh probe binding, fluorescence polarization. inhibition, % at 9.66 µM. 370,000 tested, 0.69% active. AID 1053197;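 active = inhibition above a cutoff: mean of compounds within the control limits plus 3 SD of those, cut at about 17% in these data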;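 also: 0% = plate median of compound wells and 100% = probe without SIAE protein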
# SIAE confirm – confirmation of human SIAE inhibitors; shares compounds with SIAE inh; SIAE FP-Rh activity-based probe, fluorescence polarization; inhibition, % at 9.66 µM; 2,300 tested, 13% active; AID 1117263;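 active = mean inhibition of the replicates above the hit cutoff set in the primary screen, cut at about 17% in these data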;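 also: 0% = SIAE with DMSO and probe and 100% = probe without SIAE; inhibitors lower polarization as more probe stays unbound to SIAE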
# * = called active by the depositor; x = no result given.
SMILES,ABHD4 inh,DAGLB inh,HTRA1 inhibitor,TCR-CD3 inh,SIAE inh,SIAE confirm
COC(=O)c1cccc(Cn2ccc3ccc(-c4ccc5ccn(C(=O)c6cccc(OC)c6)c5c4)cc32)c1,-21.0,x,x,x,-9.0,x
COc1ccc(-n2nnc3c(=O)n(C/C=C/c4ccccc4)cnc32)cc1,4.2,-4.8,0.6,-6.6,20.6*,-3.4
Cc1cc2nc(C)c(Cl)c(=O)n2[nH]1,-4.3,-1.0,1.5,3.6,34.5*,-0.7
O=C(O)CCN1C(=O)/C(=C2\C(=O)N(Cc3ccccc3Cl)c3ccccc32)SC1=S,4.7,-1.7,2.5,3.5,11.6,x
O=C(OCC(=O)N1CCN(C(=O)c2ccco2)CC1)c1ccccc1NCCO,4.0,-0.2,7.0,-7.7,24.2*,1.3
CCCCCCCCN1C(=O)[C@@H](CC(=O)NCc2cccc(C(F)(F)F)c2)C[C@@]2(C(=O)OC)C1=C[C@H](C(C)C)O[C@@H]2C1CC1,0.9,x,x,x,3.9,x
O=S(N1CCc2ccccc21)C12CC3CC(CC(C3)C1)C2 (stereo not drawn),5.0,-6.4,-2.7,1.8,22.9*,-1.6
O=C(/C=C/c1ccco1)NC(=S)Nc1cccc([N+](=O)[O-])c1,21.0,7.0,7.0,2.7,22.7*,-15.7
CC(C)C1=CC2C3C(=O)N(c4ccccc4)C(=O)C3C1C(=O)C2(C)O (stereo not drawn),2.1,x,x,7.2,20.6*,3.4
COc1ccc2ccccc2c1/C=N/NC(=O)c1ccc(C)nc1,-8.8,-0.4,-1.4,0.2,-1.9,x
Cc1ccc(C(=O)COC(=O)c2cccc(NC(=O)c3ccc([N+](=O)[O-])cc3[N+](=O)[O-])c2)cc1,-56.7,-0.1,6.2,-0.8,21.1*,-29.4
CC(C)C[C@H]1CN([C@@H](CC(C)C)CN2CCC[C@H]2CN2C(=O)C(=O)NC[C@@H]2Cc2ccc(O)cc2)C(=O)C(=O)N1CCc1ccccc1,8.0,x,x,-8.6,19.6*,9.6
O=C(O)c1ccc2c(c1)C1C=CCC1C(c1cc3c(cc1Br)OCO3)N2 (stereo not drawn),-7.1,3.2,6.5,4.7,5.1,x
O=C(CN1CCc2onc(-c3ccc(-n4cc(COc5ccc([N+](=O)[O-])cc5)nn4)cc3)c2C1=O)N1CCOCC1,4.2,x,x,x,0.4,x
CN1C(=O)/C(=C/c2ccc(-c3ccccc3[N+](=O)[O-])o2)SC1=Nc1ccc(Cl)c(C(=O)O)c1,17.1,10.3,10.3,7.6,19.0*,15.4
COc1ccc(-c2nn(C)c3sc(C(=O)NCc4ccco4)cc23)cc1OC,-1.9,-0.1,-25.9,4.4,-50.8,x
CN(C)c1ccc(N=Cc2nc(-c3ccccc3)oc2O)cc1,1.0,5.8,0.5,0.6,18.3*,14.8
COC(=O)C1CN(Cc2ccc(C)cc2)CCS(=O)(=O)N1Cc1cn(Cc2ccc(F)cc2)nn1 (stereo not drawn),-2.3,x,x,x,60.4*,-3.0
CCc1ccc(CNC(=O)CCS(=O)(=O)Cc2ccccc2F)cc1,-7.2,-0.4,-6.8,0.4,19.9*,4.0
CCCCCCCCN1C(=O)[C@@H](CC(=O)N2CCN(C(=O)OCC)CC2)C[C@@]2(C(=O)OC)C1=C[C@H](COCc1ccccc1)O[C@@H]2C,4.0,x,x,x,3.2,x
Cc1ccc2nc(SCC(=O)N/N=C/c3ccco3)cc(C)c2c1,-3.1,-0.3,-26.5,5.8,4.9,x
CCOC(=O)c1sc(Nc2nc3c(OC)cccc3s2)cc1C,8.6,-4.8,-1.8,-6.5,19.4*,0.8
CCN(CC)S(=O)(=O)c1cccc(C(=O)OC2CC(C)OC2=O)c1 (stereo not drawn),-2.6,0.9,0.6,3.3,17.1*,-2.2
O=C(NC(=S)N1CCOCC1)c1cn(-c2ccccc2)nc1-c1ccc(F)cc1,3.2,-3.9,4.6,-6.1,28.1*,0.0
O=C(Oc1ccc2ccc(=O)oc2c1)C1CCCCC1,4.6,-1.9,2.8,1.8,38.2*,33.6*
SMILES,ABHD4 inh,DAGLB inh,HTRA1 inhibitor,TCR-CD3 inh,SIAE inh,SIAE confirm
CC(c1ccccc1)n1cc(C(=O)NCCCN2CCCC2)nn1 (stereo not drawn),-0.9,x,x,x,-3.2,x
O=C(NC1CC1)c1sc2ccccc2c1Cl,-1.7,0.6,3.5,-5.6,-2.0,x
COC(=O)[C@H](C(C)C)N(CCc1cn(CC2CCCCC2)nn1)S(=O)(=O)c1ccccc1Br,2.2,x,x,x,-2.3,x
COC(=O)C1=C(C)N(Cc2ccc(C(F)(F)F)cc2)C(=NCc2ccccc2)NC1c1cccc(C(F)(F)F)c1 (stereo not drawn),23.0,x,x,0.4,-0.7,x
COc1ccc(NC(=O)Nc2cc(F)ccc2C)cc1,-2.7,-3.7,2.4,8.6,19.7*,-1.2
CC(C#N)(NC(=O)CN1CCN(S(=O)(=O)c2ccccc2C#N)CC1)C1CC1 (stereo not drawn),-0.7,-0.4,6.6,1.3,19.5*,-1.4
CN1[C@@H](Cc2ccccc2)COc2cccc(N3CCCC3)c2S1(=O)=O,-5.6,x,x,x,7.3,x
O=C1CCC2(CCC(c3ccccc3)CC2)N1CCCO (stereo not drawn),-3.4,x,x,x,5.5,x
Cc1ccc(NC(=O)Cn2c(CCC(=O)O)ccc2-c2cccs2)cc1Cl,-2.0,4.0,-24.3,-3.8,126.1*,1.4
CCN1CCN(S(=O)(=O)c2ccc(Cl)c(C(=O)N(C)CCOc3ccc(Cl)cc3)c2)CC1,-0.6,-1.8,-3.0,-0.6,19.7*,0.7
COC(=O)[C@@H]1[C@H](O[Si](C)(C)C(C)(C)C)C2OC2C[C@H]1S(=O)(=O)c1ccccc1 (stereo partly drawn),1.1,x,x,x,-4.8,x
Cc1c(C(=O)O)cccc1[N+](=O)[O-],-5.9,0.1,6.7,-1.2,3.2,x
O=C(OCCN1CCN(C2CN(Cc3cn(Cc4ccc([N+](=O)[O-])cc4)nn3)S(=O)(=O)C2)CC1)c1cc2ccccc2o1 (stereo not drawn),8.5,x,x,x,-1.1,x
CN(C(=O)[C@@H](Cc1ccccc1)NC(=O)[C@H]1O[C@@H](n2ccc(=O)[nH]c2=O)[C@H](O)[C@@H]1O)C1CCCCC1,2.1,x,x,-5.3,2.7,x
Cc1ccn2c(Nc3ccccc3C)c(-c3ccccn3)nc2c1,7.0,1.7,9.7,-9.1,18.0*,5.2
COc1ccc(C(=O)Nc2ccc3c(c2)OCCO3)cc1,2.8,-0.8,-6.2,3.9,-0.8,x
Cc1ccc(NC(=O)OC2CC3CC2[C@H]2CCCCN2C3)cc1 (stereo partly drawn),-5.3,x,x,x,1.4,x
O=C1CS(=O)(=O)N(Cc2cccc(F)c2)c2ccc(Br)cc21,-62.7,26.7,-136.1,-7.6,-23.3,x
CC(C)(C)c1ccc(-c2nnc(SCC(=O)Nc3ccc(S(=O)(=O)Nc4nccs4)cc3)n2-c2ccc(Cl)cc2)cc1,-77.6,x,x,x,-43.5,x
Cc1cc(-c2csc(NC(=O)c3ccc(=O)[nH]c3)n2)c(C)n1Cc1ccccc1,-5.9,4.9,18.5,1.1,25.9*,-0.5
CCOC(=O)[C@@]12CCCC=C1N(CCc1ccc(Cl)cc1)C(=O)[C@H]2CC(=O)NCC12CC3CC(CC(C3)C1)C2,5.2,x,x,x,-4.8,x
Cn1c(N)c(N=O)c(=O)n(C)c1=O,-0.5,0.7,0.9,6.3,17.1*,1.5
CC(C)(C)c1ccc(-c2nnc(SCC(=O)Nc3cccc4ccccc34)n2Cc2ccco2)cc1,-18.3,x,x,x,-13.2,x
Cc1cccc(Cc2ncc(C(F)(F)F)cc2Cl)c1,-0.8,0.6,-1.5,4.2,19.3*,6.5
CC(=O)N1CCN(C(=O)c2ccc(S(=O)(=O)Nc3ccccc3C)cc2)CC1,-6.5,-4.3,2.7,4.4,-0.8,x
CCN(CC(=O)Nc1c(C(=O)OC)[nH]c2ccc(Cl)cc12)c1ccc2c(c1)OCO2,22.4,0.0,13.3,-2.2,21.2*,12.9
O=C(CCl)N1c2ccccc2SCC1c1ccccc1 (stereo not drawn),-1.2,2.0,-1.6,1.3,19.3*,2.8
